# Bioassay records deposited in PubChem BioAssay by several laboratories.
# HKDC1 inhibitor = HKDC1 hexokinase inhibitors, primary screen, biochemical, fluorescence, uHTS | recombinant HKDC1, G6PDH/diaphorase resazurin coupled fluorescence | AID 493160, 2011 | inhibition, % at 20 µM | actives 0.16% (n = 340,000);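 active = inhibition above about 35% when tested at 20 µM, limit read from the data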;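 note: plate controls were DMSO wells with enzyme for no effect and DMSO wells lacking enzyme for full effect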
# Target sequence (Q2TB90 whole entry, looked up): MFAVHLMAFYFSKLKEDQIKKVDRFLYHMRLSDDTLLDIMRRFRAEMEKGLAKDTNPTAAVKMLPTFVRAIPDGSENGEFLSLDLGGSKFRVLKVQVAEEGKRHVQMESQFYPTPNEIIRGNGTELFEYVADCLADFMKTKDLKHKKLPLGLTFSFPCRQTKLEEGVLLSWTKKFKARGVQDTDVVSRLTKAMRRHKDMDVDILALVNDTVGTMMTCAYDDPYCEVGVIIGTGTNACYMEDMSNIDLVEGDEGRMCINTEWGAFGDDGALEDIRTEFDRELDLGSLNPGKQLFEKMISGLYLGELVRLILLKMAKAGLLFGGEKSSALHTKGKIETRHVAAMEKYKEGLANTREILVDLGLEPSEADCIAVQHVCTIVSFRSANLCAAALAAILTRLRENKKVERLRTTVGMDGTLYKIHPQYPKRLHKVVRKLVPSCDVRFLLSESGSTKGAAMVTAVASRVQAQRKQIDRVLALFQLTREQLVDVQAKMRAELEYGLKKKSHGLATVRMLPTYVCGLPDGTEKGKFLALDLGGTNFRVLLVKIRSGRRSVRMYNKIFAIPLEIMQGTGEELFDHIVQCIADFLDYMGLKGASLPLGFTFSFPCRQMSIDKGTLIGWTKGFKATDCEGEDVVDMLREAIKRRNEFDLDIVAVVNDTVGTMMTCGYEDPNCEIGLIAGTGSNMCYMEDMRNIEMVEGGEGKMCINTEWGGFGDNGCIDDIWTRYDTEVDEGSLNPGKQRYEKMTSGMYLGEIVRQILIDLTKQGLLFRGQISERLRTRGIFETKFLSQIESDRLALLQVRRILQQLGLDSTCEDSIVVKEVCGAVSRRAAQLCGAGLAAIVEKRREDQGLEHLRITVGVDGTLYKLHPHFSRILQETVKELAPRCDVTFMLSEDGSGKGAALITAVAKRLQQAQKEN
#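 test system = in-house recombinant HK5 (HKDC1) enzyme | amount = HKDC1 at 5 µg/mL | control set = DMSO-enzyme wells negative, buffer-substituted wells positive | compound = one dose of 20 µM, 1% DMSO | schedule = reaction time 90 min, room temperature, protected from light | technique = resorufin fluorescence at 613 nm | reagent = glucose with 1 mM ATP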
# G6PDH CS = L. mesenteroides G6PDH inhibitors, counter-screen for G6PDH-coupled screening assays, biochemical, Leuconostoc mesenteroides enzyme; Purified L. mesenteroides G6PDH, diaphorase/resazurin coupled fluorescence, 45 min; inhibition, % at 5 µM; actives 0.12% (n = 200,000); AID 1020, 2008; in the data active = inhibition above about 50%
# Tb hexokinase = Trypanosoma brucei hexokinase 1 inhibitors, primary screen, biochemical, G6PDH-coupled NADH absorbance, MLSCN library; hexokinase 1 [Trypanosoma brucei]; recombinant TbHK1, G6PDH-coupled NADH A340; inhibition, % at 10 µM; actives 0.11% (n = 220,000);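 active = inhibition of 50% or more in the single-dose primary screen; inactive = inhibition below 50%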
# PfGluPho inh = PfG6PD enzyme inhibitors, primary screen, biochemical, fluorescence intensity, uHTS. inhibition, % at 20 µM. actives 0.78% (n = 350,000). PfGluPho enzyme, NADPH resazurin-diaphorase fluorescence. glucose-6-phosphate dehydrogenase-6-phosphogluconolactonase (Plasmodium falciparum 3D7);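 active = inhibition reaching at least a set limit at 20 µM in the primary screen, cut at about 59% in these data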;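 note: 0% = DMSO wells with substrate and 100% = DMSO wells lacking glucose-6-phosphate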
# Diaphorase inh = diaphorase inhibitors and chemical oxidizers, primary screen, counter-screen for diaphorase-coupled primary assays, biochemical, uHTS, resorufin fluorescence; inhibition, % at 20 µM; diaphorase resazurin-to-resorufin fluorescence, NADH, 16 min; bacterial (C. kluyveri) enzyme, not human; actives 0.69% (n = 190,000); AID 1217, 2008;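 active = primary screen inhibition at 20 µM above a set limit, cut at about 50% in these data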;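 note: plate controls were DMSO with full reaction for no effect and wells lacking NADH for full effect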
#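 Test system: Clostridium kluyveri diaphorase enzyme / Quantity: diaphorase at 0.14 U/mL in enzyme working solution / Incubation: 16-min room-temperature incubation before reading / Benchmarks: NADH-free wells as positive control, DMSO-only neutral wells / Signal: resorufin fluorescence 544/590 nm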
# * hit, by the source's call; . = not tested or not shown. Compounds with a hit are over-represented: about 1.3% of the library has one in this group of screens.
SMILES,HKDC1 inhibitor,G6PDH CS,Tb hexokinase,PfGluPho inh,Diaphorase inh
Oc1c(C(c2ccccc2Cl)N2CCCC2)ccc2cccnc12 (centres undefined),-31,8,-1,-4,55*
COCCn1c(-c2cccs2)csc1=Nc1cccnc1,7,-3,-7,51,3
COc1ccc2ccccc2c1C(=O)/C=C\c1ccoc1,15,8,-24,26,52*
O=C(CCl)Nc1ccccc1Sc1ccc(Cl)cc1,12,17,-8,87*,6
COc1ccccc1NS(=O)(=O)c1cc(NC(=O)c2cccs2)ccc1N1CCCCC1,-3,14,-1,-3,13
CC(Sc1nnc(NC2CCCCC2)s1)C(=O)Nc1ccc2c(c1)C(=O)c1ccccc1C2=O (centres undefined),15,7,9,22,56*
CCOC(=O)c1c(C)oc2c1c(C=NCCO)c(O)c1ccccc12,22,57*,-16,58,82*
[O-][n+]1cccc2c(Br)cc(Br)c(O)c21,6,34,4,52,46
CCOC(=O)CCCNC(=O)CSc1nc2ccc(OCC)cc2[nH]1,-5,0,3,8,54*
O=C(COC(=O)CCc1ccccc1)NC12CC3CC(CC(C3)C1)C2,-1,3,6,0,71*
O=C(CSc1n[nH]c(-c2ccccc2)n1)c1ccc(O)c(O)c1,1,12,-8,30,71*
O=C(/C=C1\NC2(CCCC2)Cc2ccccc21)C(=O)N/N=C/c1ccc(O)c(O)c1,-2,0,9,14,74*
CCCP(=O)(CCC)CCP(=O)(c1ccccc1)c1ccccc1,-11,4,-8,-3,11
CCOC(=O)c1cnc2ccc(C)cc2c1NCCO,-1,4,-11,32,10
CC1CCN(CCCn2c(=S)[nH]c3c(sc4ccc([N+](=O)[O-])cc43)c2=O)CC1,4,0,4,16,35
CS(=O)(=O)Nc1cccc(C(=O)OCCCOc2ccc(F)cc2)c1,0,.,.,8,.
O=C(O)c1cccc(-n2sc3ccccc3c2=O)c1,5,.,.,114*,.
O=C(/C=C/c1cccc([N+](=O)[O-])c1)c1ccco1,17,.,.,1,.
NC(=O)c1cc2ccccc2o/c1=N/NC(=O)c1cccs1,-6,2,-8,18,69*
COCCOC(=O)C1=C(C)NC2(O)c3ccccc3C(=O)C12O (centres undefined),-14,6,2,11,74*
COc1cccc(-n2c(=O)c3sccc3n(CC(=O)NCC3CCCO3)c2=O)c1 (centres undefined),-1,.,.,-4,.
COc1ccccc1N1CCN(Cc2nc(N)nc(Nc3ccc(C)c(Cl)c3)n2)CC1,5,-21,-12,8,22
Fc1ccc(CN2CCSCC2)cc1F,-9,.,.,19,.
O=C(Nc1cccc(-c2nc3ccccc3s2)c1)c1cccs1,-7,1,1,21,9
O=C1c2cccc3cccc(c23)C(=O)N1CCCn1ccnc1,-2,.,.,-1,.
SMILES,HKDC1 inhibitor,G6PDH CS,Tb hexokinase,PfGluPho inh,Diaphorase inh
O=C1c2ccccc2C(=O)c2c1cccc2N(CCO)CCO,8,.,.,12,.
CCC(=O)N1CCN(c2ccc(NC(=S)NC(=O)COc3ccccc3)cc2)CC1,-7,9,-15,-1,64*
O=C(/C=C/c1cccc([N+](=O)[O-])c1)c1ccc([N+](=O)[O-])o1,55*,.,.,98*,.
Nc1ccc(Oc2ccc3nc(-c4ccccc4)c(-c4ccccc4)nc3c2)cc1,-1,2,-10,19,26
O=C(Cc1c(O)c2ccccc2[nH]c1=O)NCc1ccccc1F,-5,18,54*,-13,10
CCc1ccc(N2CSC3=C(C#N)C(c4cccs4)CC(=O)N3C2)cc1 (centres undefined),10,-14,-3,62*,34
